Measured values: the EternaBench riboswitch data

Test system: MS2 coat protein
Assay: apparent Kd, MS2 coat protein; higher = weaker binding; RNA-MaP array; FMN 200 µM where present
Outline: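 Stalled E. coli RNA polymerase produced the designs on Illumina sequencing-chip clusters. SNAP-549-labelled MS2 coat protein was added from 0.7 or 1.5 nM, doubling to 3 µM, without and then with constant ligand, in 100 mM Tris-HCl pH 7.5, 80 mM KCl, 4 mM MgCl2, BSA, DTT, yeast tRNA and Tween-20. The apparent Kd is the median of filtered per-cluster fits of green signal normalised to red-channel RNA signal and control-cluster median Fmax.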

[1] = designed as: ON switch for flavin mononucleotide, no ligand
[2] = ligand present: flavin mononucleotide, designed as: ON switch for flavin mononucleotide
[3] = designed as: OFF switch for flavin mononucleotide, no ligand
[4] = ligand present: flavin mononucleotide, designed as: OFF switch for flavin mononucleotide

| Sequence | apparent Kd [1] | apparent Kd [2] | apparent Kd [3] | apparent Kd [4] |
| --- | --- | --- | --- | --- |
| GCCAUCGCAUGAGGAUAUGGCACCGUUGCGGUGCCAGAAGGCAUGUCAAAUGACAUGAGGAUCACCCAUGUAGUUAAGAUGGCA | 218 nM | 13.8 nM | – | – |
| CGCUGGAUCGAGAAGGCCAUGUGGGACGCGAGCAGUGAUGUUAGGACAUGGAGGAUAUCGAACAUGAGGAUCACCCAUGUAACC | 438 nM | 25.5 nM | – | – |
| GAUUAUAAGUAAGGAUAUGUAUAUGAAACAUCUACAGAAGGUACAUGAGGAUCACCCAUGUUCUUGCAGCGUGACUAUGUAAUC | – | – | 24 nM | 27.9 nM |
| CCAUCGUGUGUGAGGAUAUGCUGGUCCUUGGAUCAGCAGAAGGCACAUGAGGAUCACCCAUGUGAAUACGAUGG | – | – | 16.3 nM | 29.5 nM |
| CUCUUGUGAGGAUAUCAGGUGUGCUAGCGUACUGGUACAUCUGAGAAGGCACAUGAGGAUCACCCAUGUUUCAA | – | – | 118 nM | 21.9 nM |
| AGAAACUACGAGAAGGACAUGAGGAUCACCCAUGUAACCACUAUGUGGAAUGUAGGAUAUCGUAGUUUCAGGAUCGUGAGAUCA | – | – | 6.17 nM | 9.84 nM |
| AUCUUGAGAGGAUAUACAUGAGGAUCACCCAUGUUGCUAACACCAUGCGGUCAUUUGCGUAGAAGGCUCAUCCG | – | – | 26.2 nM | 104 nM |
| CCAGCGUAUGUGAGGAUAUGCUGGUCCUUGGAUCAGCAGAAGGCACAUGAGGAUCACCCAUGUGAUGACGUUGG | – | – | 50.9 nM | 287 nM |
| GUUAUAAAGGUAGGAUAUAGUAUUAUAAUUAAAUUAGAAGGAUCUCACAUGAGGAUCACCCAUGUAAGAGGAUCACCCAUGUAU | – | – | 11.4 nM | 8.66 nM |
| GGUGUGUCAGGAUAUCAACACACGGCAGCAGCGUUAUGCGUUGAGAAGGGACAUGAGGAUCACCCAUGUGACGG | – | – | 46 nM | 70.9 nM |
| GCGGGAUGAGUCGUUGGUUCACAUGAGGAUCACCCAUGUAGGGAGGAUAUACAUCUGGUCCCGGAGUAGAAGGCCCUACAUCGG | – | – | 163 nM | 107 nM |
| UUCCCAGCGGGAGGAUAUGGUGCCUUAUUGGUGCUAGAAGGUCCAACAUGAGGAUCACCCAUGUGGGAGUGGUCUAAUGACCUC | 212 nM | 144 nM | – | – |
| AAAGCGUGAGGAUAUGAGGCGCCGGGCCGGUUGGUGCGGAUUCAGAAGGCACAUGAGGAUCACCCAUGUCGGUA | – | – | 41.1 nM | 96 nM |
| UUGGUAUUCGUAGGAUAUCCGUCGCCACCGUGUGGAGAAGGACGAACAUGAGGAUCACCCAUGUAUCAUGGUGUGGGCGUUGUC | – | – | 92.5 nM | 90.1 nM |
| GGUGGACAUGAGGAUCACCCAUGUGAGGAUAUCGGCUAUCUUGUCGCUGUCGGUUGCUCGAGAAGGCACAUUGU | – | – | 78.8 nM | 128 nM |
| GCACGAUCCUCAGGAUAUCACUGAAACAUGAGGAUCACCCAUGUGCGCAGAUGAGAAGGGAGGACUCCGUCUGACUAAAUGUUA | 109 nM | 10.6 nM | – | – |
| UGUCGGAGCAGAGGAUAUUACAUGAGGAUCACCCAUGUAUGAACCAAUAGCUGGAAACAGCAAUGUAAGAAGGCUGCUUCGACA | – | – | 12.4 nM | 145 nM |
| GAACUGAAGCUUAGCUUUAGUCGUACAUGAGGAUCACCCAUGUAGGAUAUGGUAGGCAUAGCUUACUAGAAGGAUAGAGUGAUC | – | – | 198 nM | 69.6 nM |
| AAGAAUAGAAAGAUUAAUAUGAAUACAUGAGGAUCACCCAUGUAGGAUAUCGACGUCAAUGACGUCGAGAAGGACAUAAAUAAU | – | – | 9.7 nM | 9.09 nM |
| GGAUAGGACAGAGGAUAUACGUGCUAGAGAUACUAGCAAAAUCUCCUCACAUGAGGAUCACCCAUGUAGAAGGCUGUCCUAUCG | – | – | 9.85 nM | 201 nM |
| GGAUUAAUAGCCCACAUGAGGAUCACCCAUGUAGUAUUUUACAAGGAUAUGGUGGGACUUCGUGGCCAGAAGGUGUAAAGGAUC | 451 nM | 397 nM | – | – |
| ACAUGAGGAUCACCCAUGUGAGGAUCACCCAUGUUAUAUUUCAGAAGGCUCGUGUGUUUGAUGAGAGAGGAUAUGGAAUAUAGG | – | – | 101 nM | 71.1 nM |
| AAGAAAUGGGAGUGAUUUGGUUCCGAGGAUAUAGGCAUCGGUACAUGAGGAUCACCCAUGUUCGACUAGAAGGCGGACGGGUCC | 169 nM | 20.4 nM | – | – |
| AGCUGUGGCCGAGGAUAUCUAAACUCAAUAACCGAAAUAUAAUCGGACAUGAGGAUCACCCAUGUAGAGAAGGCGGUCUCAGCA | – | – | 34.1 nM | 71.8 nM |
| ACAGAGGCUGACAUGAGGAUCACCCAUGUUAGAUUGUUAUGUCAGGAUAUUAUCUCGCAACGAGAUAAGAAGGGACCCUCUGUG | 37.5 nM | 7.98 nM | – | – |
| GUUAUUGACAAGAAGGCAAACAUGAGGAUCACCCAUGUUCUACAUGGAUAUUGAGGAUAUUGCCAAUACAUGAGGAUCACCCAG | – | – | 63 nM | 68.8 nM |
| UUGUACAUAGGAUAUAGUUGUUUGUACAUGAGGAUCACCCAUGUUAUGUAUCUUUUGCUUCUAGAAGGAUGUUCUU | – | – | 38.7 nM | 27.7 nM |
| CAGGAUCAAGGAUAUCAUCGACGGAACAUGAGGAUCACCCAUGUGAUUGUGCUCUCCUUGUGAGAAGGUGGCGAAU | – | – | 38.5 nM | 36.7 nM |

| Sequence | apparent Kd [1] | apparent Kd [2] | apparent Kd [3] | apparent Kd [4] |
| --- | --- | --- | --- | --- |
| CGCUCACAUGAGGAUCACCCAUGUCCUAGGAGGUCAGGAUAUAGCUCGCAUGCGUUGAGGCUAGAAGGGACAGCUG | 259 nM | 74.7 nM | – | – |
| AAUAACAGAGGAUAUACUAUUUUAUGUGUUUAUUGUUUUGAACAUGAGGAUCACCCAUGUAGAAGGCUGAAUGA | – | – | 29.9 nM | 35.8 nM |
| CCGUAGAUGGGACAGGAUAUGACUGUCGUCACAUGAGGAUCACCCAUGUCCCGGCAAUGCCACCGUUAGAAGGGUCCCGUCUCGG | 14.4 nM | 15 nM | – | – |
| GCAUCCAAUGUGAGGAUAUACCUCUGGAUACAGAGGUAGAAGGCACAUGAGGAUCACCCAUGUUACUAGGAUGC | – | – | 20.8 nM | 44.4 nM |
| GUAUUUAGAUAAGGAUAUAAGUCUAUGACAUGAGGAUCACCCAUGUGUGUCUUAGAAGGUAUUUGGGUAAUAUUGUUACAGUAA | – | 16.2 nM | – | – |
| UGCAGACGAGGAUAUGAUCAAUAAUACAUGAGGAUCACCCAUGUAAUACUGAUCCAUGGAUCAGAAGGCGUCUGCA | – | – | 16.7 nM | 22.9 nM |
| UUUACAUGAGGAUCACCCAUGUCUGUCACCCAUGUGUGCAAUCAGGAUAUGAUCUCAAGAAUGAAUUAGAAGGGAUAACAUGAG | 182 nM | 194 nM | – | – |
| GAUUGACAUGAGGAUCACCCAUGUGAGGAUAUCGGCCGGACCUUGUUAGCUUCCAUCGUGAGAAGGCACAUAGG | – | – | 30.4 nM | 31.5 nM |
| UUAAAUCAUGUAGGAUAUGCAUGGCGAAGCUACGCAGAAGGACAUGAGGAUCACCCAUGUGCUAGCGACAGAGUACUGUUGCAA | – | – | 62.7 nM | 363 nM |
| AAUUGGAACUAAGGAUAUCUGUAUUUUGUUGAAACAUGAGGAUCACCCAUGUUCAUGAAAUUAUAGGAGAAGGUAGAUCCAUAA | 5 nM | 4.6 nM | – | – |
| UUAUGUCGCGUAGGAUAUCAUUAGAGUUGUAAUUUAAUUGUAAUUUCGAUAUGAGAAGGACGUACACAUGAGGAUCACCCAUGU | – | – | 17.2 nM | 15.3 nM |
| AACACGAGAGGUGUUGUCUAACCACAUGAGGAUCACCCAUGUAAGGAUAUCGCGGCUAUCGGCAUCGAGAAGGUACAGGGAGCA | – | – | 16.2 nM | 31.4 nM |
| UCCUAACAUGAGGAUCACCCAUGUGAGGAUAUGAUACUAUGUACUUCGGUACAUAGUAUCAGAAGGCACAUCCU | – | – | 19.1 nM | 26 nM |
| UGAAAUCAUGUAGGAUAUGCAUGGCGAAGCUACGCAGAAGGACAUGAGGAUCACCCAUGUUAUAGCUACCCAGUUCGGUGGCAC | – | – | 46 nM | 136 nM |
| GCAGCUCCUGACAUGAGGAUCACCCAUGUUUAAUUAUUAAAUCAGGAUAUCCUUUCGAAACGAAAGGAGAAGGGAUAAGCUGCU | 4.81 nM | 4.94 nM | – | – |
| UGCCACCGGGAGAAGGGCAUACGUGAGGUCCUACAUAGUCACAUGAGGAUCACCCAUGUAGAAAUGCAGGAUAUCUCGUAGCAG | – | – | 6.93 nM | 13.4 nM |
| GCGUAAUAGAUCCUAUUUAUCUACAUGAGGAUCACCCAUGUGCAGGAUAUGCUAUAAUUUAAUAAGCAGAAGGGCAAUUUCCGC | – | – | 73.3 nM | 159 nM |
| ACAGUUCUGCAAGGAUAUCGUCCUAGUUUGUUUCGAGAAGGUGCUUUAGUUUAUUCCUUUUGUUUACAUGAGGAUCACCCAUGU | – | – | 23.6 nM | 16.9 nM |
| GUCAGCUCGUGAGGAUAUACAACACUGCUUUGGCAGUGUAUUAAGAUCACAUGAGGAUCACCCAUGUAGAAGGCACGAGCUGAU | – | – | 13.2 nM | 228 nM |
| UCGGCGCGAGGAUAUGCGGCUGGUGCUUCGGGCCCUGGCGUACAUGAGGAUCACCCAUGUAGAAGGCGCGCCGC | – | – | 11.7 nM | 14.7 nM |
| AAUGGCAUAGAGAAGGCGCCGCAGCUCUUCCUCCCAUCCCAACGACAUGAGGAUCACCCAUGUAGCGAGGAUAUCUAUACCGUU | – | – | 6.91 nM | 14.1 nM |
| AAACCACAUGAGGAUCACCCAUGUCAAGAGAGACUAGGAUAUCUGAAUUAAUUAAAUUAAGGAGAAGGAGUGAAAA | 121 nM | 64.8 nM | – | – |
| GCCAUCGUAUGAGGAUAUGGCGCCGAAACGGUGCCAGAAGGCAUGUCAAUAGACAUGAGGAUCACCCAUGUGUUAUCGAUGGCA | 134 nM | 11.9 nM | – | – |
| CAGGAUAGAGGAUAUACGUAGAUACAGAUUCAUGUAAUCCUACAUGAGGAUCACCCAUGUAGAAGGCUAUCCUG | – | – | 18 nM | 113 nM |
| GUGCUUAACUAGAAGGCCGUAUGCAAAGCAUACGGAGGAUAUGGGUUCCGGAAACGGACAUGAGGAUCACCCAUGUGGCACAAA | 111 nM | 12.7 nM | – | – |
| AAUAAACAUGAGGAUCACCCAUGUCCCACCAGCCAAGGAUAUGGGCCCGCCGCACAGGUACCAGAAGGUGGCUGCC | 165 nM | 55.7 nM | – | – |
| AGAUGACAAAGUCAUCUCGCUUUGACAUGAGGAUCACCCAUGUAGGAUAUAUUACUCAAAGAGUAAUAGAAGGACAUGUGUCUU | – | – | 37.2 nM | 104 nM |
